Results published in ChEMBL document CHEMBL5257157, “Biological evaluation of novel amidino substituted coumarin-benzazole hybrids as promising therapeutic agents” (RSC Med Chem, 2023).

Tests used:
[1] = test system: CCRF-CEM; experiment: Antiproliferative activity against human CEM cells assessed as inhibition of cell growth; type: functional, cell-based
[2] = test system: CAPAN-1; experiment: Antiproliferative activity against human CAPAN-1 cells assessed as inhibition of cell growth incubated for 72 hrs by CellTiter96 Aqueous One Solution cell proliferation assay; type: functional, cell-based; settings: CAPAN-1, 72 h
[3] = Antioxidant activity assessed as reduction of Fe3+ complex to Fe2+ analogue by measuring mmolFe2+/mmolc by FRAP assay; type: functional
Method in brief: (§1)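 Pure compounds tested in three colorimetric antioxidant assays, each run alongside the reference BHT. […] ABTS: direct reaction with ABTS•+ radical cation, reported as IC50. DPPH: scavenging of the stable DPPH radical by proton or electron donation, reported as IC50. FRAP: reducing power, expressed as mmolFe2+/mmolC.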

[4] = test system: Human alphaherpesvirus 1; experiment: Antiviral activity against HSV-1 KOS infected in human HEL 299 cells assessed as inhibition of virus-induced cytopathogenic effect incubated for 3 to 7 days by MTS assay; type: functional, organism-based; settings: Human alphaherpesvirus 1, KOS
[5] = Cytotoxicity against human HEL 299 cells assessed as inhibition of cell growth incubated for 72 hrs by CellTiter96 Aqueous One Solution cell proliferation assay; type: toxicity, cell-based
[6] = test system: NCI-H460; experiment: Antiproliferative activity against human NCI-H460 cells assessed as inhibition of cell growth incubated for 72 hrs by CellTiter96 Aqueous One Solution cell proliferation assay; type: functional, cell-based; settings: NCI-H460, 72 h
[7] = test system: Huh-7; experiment: Cytotoxicity against human Huh-7 cells assessed as inhibition of cell growth incubated for 72 hrs by CellTiter96 Aqueous One Solution cell proliferation assay; type: functional
[8] = test system: Influenza A virus; experiment: Antiviral activity against influenza virus H1N1 infected in dog MDCK cells assessed as inhibition of virus-induced cytopathogenic effect incubated for 3 to 7 days by MTS assay; type: functional, organism-based
[9] = test system: Human coronavirus 229E; experiment: Antiviral activity against HCoV-229E infected in human HEL 299 cells assessed as inhibition of virus-induced cytopathogenic effect incubated for 3 to 7 days by MTS assay; type: functional, organism-based
[10] = test system: Zika virus; experiment: Antiviral activity against Zika virus Mr776 infected in human Huh-7 cells assessed as inhibition of virus-induced cytopathogenic effect incubated for 3 to 7 days by MTS assay; type: functional, organism-based; settings: Mr776, Huh-7
[11] = Antioxidant activity assessed as ABTS radical scavenging activity incubated for 5 mins by absorbance based microplate reader analysis; type: functional; method in brief: as §1
[12] = Antiviral activity against HCoV-NL63 infected in human Huh-7 cells assessed as inhibition of virus-induced cytopathogenic effect incubated for 3 to 7 days by MTS assay; type: functional, cell-based; settings: Human coronavirus NL63, Huh-7
[13] = Antiproliferative activity against human DND41 cells assessed as inhibition of cell growth incubated for 72 hrs by CellTiter96 Aqueous One Solution cell proliferation assay; type: functional, cell-based; settings: DND41, 72 h
[14] = test system: Influenza B virus; experiment: Antiviral activity against influenza B virus infected in dog MDCK cells assessed as inhibition of virus-induced cytopathogenic effect incubated for 3 to 7 days by MTS assay; type: functional, organism-based
[15] = test system: Influenza A virus; experiment: Antiviral activity against influenza virus H3N2 infected in dog MDCK cells assessed as inhibition of virus-induced cytopathogenic effect incubated for 3 to 7 days by MTS assay; type: functional, organism-based
[16] = test system: Yellow fever virus; experiment: Antiviral activity against Yellow fever virus 17D infected in human Huh-7 cells assessed as inhibition of virus-induced cytopathogenic effect incubated for 3 to 7 days by MTS assay; type: functional, organism-based
[17] = test system: HL-60; experiment: Antiproliferative activity against human HL-60 cells assessed as inhibition of cell growth incubated for 72 hrs by CellTiter96 Aqueous One Solution cell proliferation assay; type: functional, cell-based; settings: HL-60, 72 h
[18] = test system: K562; experiment: Antiproliferative activity against human K562 cells assessed as inhibition of cell growth incubated for 72 hrs by CellTiter96 Aqueous One Solution cell proliferation assay; type: functional, cell-based; settings: K562, 72 h
[19] = test system: Sindbis virus; experiment: Antiviral activity against Sindbis virus infected in human Huh-7 cells assessed as inhibition of virus-induced cytopathogenic effect incubated for 3 to 7 days by MTS assay; type: functional, organism-based
[20] = test system: Respiratory syncytial virus; experiment: Antiviral activity against RSV infected in human HEL 299 cells assessed as inhibition of virus-induced cytopathogenic effect incubated for 3 to 7 days by MTS assay; type: functional, organism-based
[21] = Cytotoxicity against dog MDCK cells assessed as inhibition of cell growth incubated for 72 hrs by CellTiter96 Aqueous One Solution cell proliferation assay; type: toxicity, cell-based, Canis lupus familiaris
[22] = test system: Human coronavirus OC43; experiment: Antiviral activity against HCoV-OC43 infected in human HEL 299 cells assessed as inhibition of virus-induced cytopathogenic effect incubated for 3 to 7 days by MTS assay; type: functional, organism-based; settings: Betacoronavirus 1, HEL 299
[23] = Antioxidant activity assessed as DPPH radical scavenging activity incubated for 5 mins by absorbance based microplate reader analysis; type: functional; method in brief: as §1
[24] = test system: Z-138; experiment: Antiproliferative activity against human Z138 cells assessed as inhibition of cell growth incubated for 72 hrs by CellTiter96 Aqueous One Solution cell proliferation assay; type: functional, cell-based; settings: Z-138, 72 h
[25] = test system: LN-229; experiment: Antiproliferative activity against human LN-229 cells assessed as inhibition of cell growth incubated for 72 hrs by CellTiter96 Aqueous One Solution cell proliferation assay; type: functional, cell-based; settings: LN-229, 72 h
[26] = Drug localization in nuclear membrane of human HEp-2 cells at 10 uM incubated for 3 hrs by confocal microscopy analysis; type: ADME, cell membranes; settings: hep-2, 3 h
Method in brief: (§2)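 Compound autofluorescence was imaged by fluorescence microscopy in Hep-2 cells (ATCC CCL-23). Cells were given 10 μM and incubated for 3 hours to allow cellular uptake before imaging. Localization to subcellular compartments was judged from the fluorescence pattern.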

[27] = Drug localization in cytoplasm of human HEp-2 cells at 10 uM incubated for 3 hrs by confocal microscopy analysis; type: ADME, subcellular; settings: hep-2, 3 h; method in brief: as §2
[28] = Cytotoxicity against human PBMC cells assessed as reduction in cell viability at 0.006 to 4 uM measured after 72 hrs by CellTiter96 Aqueous One Solution cell proliferation assay; type: toxicity, cell-based; settings: dose 0.006-4 µM
[29] = Cytotoxicity against human PBMC cells assessed as reduction in cell viability measured after 72 hrs by CellTiter96 Aqueous One Solution cell proliferation assay; type: toxicity, cell-based
Method in brief: (§3)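 Normal peripheral blood mononuclear cells from healthy donors were exposed to compound for 72 hours, at concentrations up to a highest dose of 100 μM. Viability is given as a percentage of untreated PBMC control.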

[30] = Drug localization in nucleolus of human HEp-2 cells at 10 uM incubated for 3 hrs by confocal microscopy analysis; type: ADME, subcellular; settings: hep-2, 3 h; method in brief: as §2
[31] = test system: HCT-116; experiment: Antiproliferative activity against human HCT-116 cells assessed as inhibition of cell growth incubated for 72 hrs by CellTiter96 Aqueous One Solution cell proliferation assay; type: functional, cell-based; settings: HCT-116, 72 h
[32] = Cytotoxicity against human PBMC cells assessed as reduction in cell viability at 20 uM measured after 72 hrs by CellTiter96 Aqueous One Solution cell proliferation assay; type: toxicity, cell-based; method in brief: as §3

SMILES | IC50 [2] [µM] | Activity [3] [mmol/mmol] | EC50 [4] [µM] | CC50 at 72 h [5] [µM] | IC50 [6] [µM] | CC50 [7] [µM] | EC50 [8] [µM] | EC50 [9] [µM] | EC50 [10] [µM] | IC50 [11] [µM] | EC50 [12] [µM] | IC50 [13] [µM] | EC50 [14] [µM] | EC50 [15] [µM] | EC50 [16] [µM] | IC50 [17] [µM] | IC50 [18] [µM] | EC50 [19] [µM] | IC50 [24] [µM] | IC50 [25] [µM] | further results
CCN(CC)c1ccc2cc(-c3nc4cccnc4s3)c(=N)oc2c1 | – | – | – | – | – | – | – | – | – | – | – | – | – | – | – | – | – | – | – | – | IC50 [1]: 0.17 µM
O=c1oc2ccccc2c(Cl)c1-c1nc2cc(C3=NCCN3)ccc2[nH]1 | 99.3 | 35.1 | > 100 | 99.5 | > 100 | 85 | > 100 | > 100 | > 100 | 370 | > 100 | 36.5 | > 100 | > 100 | > 100 | 55.7 | > 100 | > 100 | 50.5 | > 100 | EC50 [20]: > 100 µM; CC50 at 72 h [21]: 92.1 µM; EC50 [22]: > 100 µM; IC50 [23]: 440 µM
O=c1oc2ccc(Br)cc2c(Cl)c1-c1nc2cc(C3=NCCCN3)ccc2[nH]1 | 54.2 | 95.1 | > 100 | > 100 | > 100 | > 100 | 43.8 | > 100 | 9.4 | 360 | > 100 | 49.2 | 9 | 51 | 11.2 | > 100 | 59.5 | 59 | 52.1 | > 100 | EC50 [20]: 73.5 µM; CC50 at 72 h [21]: > 100 µM; EC50 [22]: 78 µM; IC50 [23]: 110 µM
CCN(CC)c1ccc2cc(-c3nc4ccc(C5=NCCCN5)cc4s3)c(=O)oc2c1.Cl | 2 | 3.29 | 25.5 | > 100 | > 100 | 1.8 | > 100 | 33 | > 100 | 980 | > 100 | 1.3 | > 100 | > 100 | > 100 | > 100 | > 100 | > 100 | 1.5 | 1.8 | Drug uptake [26]: Active; Drug uptake [27]: Active; Activity [28]: > 80%; IC50 at 72 h [29]: 1.7 µM; Drug uptake [30]: Active; EC50 [20]: 43.4 µM; CC50 at 72 h [21]: 4.2 µM; EC50 [22]: 28.9 µM
COC(=O)Nc1nc2cc(C(=O)c3cccs3)ccc2[nH]1 [NOCODAZOLE] | 0.13 | – | – | – | 0.25 | – | – | – | – | – | – | 0.47 | – | – | – | 0.1 | 0.07 | – | 0.31 | 0.1 | IC50 [31]: 0.13 µM
CCN(CC)c1ccc2cc(-c3nc4cc(C5=NCCN5)ccc4[nH]3)c(=O)oc2c1.Cl | 1.7 | 28.4 | > 100 | 5.1 | 1.8 | < 0.8 | > 100 | > 100 | > 100 | 170 | > 100 | 0.3 | > 100 | > 100 | > 100 | 2.1 | 1.9 | > 100 | 1.5 | 1.4 | Drug uptake [26]: Active; Activity [32]: 60%; Activity [28]: > 80%; IC50 at 72 h [29]: 1.6 µM; Drug uptake [30]: Active; EC50 [20]: > 100 µM; CC50 at 72 h [21]: < 0.8 µM; EC50 [22]: > 100 µM; IC50 [23]: 140 µM
CCN(CC)c1ccc2cc(-c3nc4ccccc4[nH]3)c(=N)oc2c1 | – | – | – | – | – | – | – | – | – | – | – | – | – | – | – | – | – | – | – | – | IC50 [1]: 0.059 µM
O=c1oc2ccccc2c(Cl)c1-c1nc2cc(C3=NCCCN3)ccc2[nH]1 | 69.2 | 38.3 | > 100 | 87.4 | > 100 | 61.7 | > 100 | > 100 | > 100 | 290 | > 100 | 19.1 | > 100 | > 100 | > 100 | 53.5 | > 100 | > 100 | 44.5 | > 100 | EC50 [20]: > 100 µM; CC50 at 72 h [21]: 81.7 µM; EC50 [22]: > 100 µM; IC50 [23]: 70 µM
Cc1ccc2oc(=O)c(-c3nc4cc(C5=NCCCN5)ccc4[nH]3)c(Cl)c2c1 | 71.9 | 47.8 | > 100 | > 100 | > 100 | 78.7 | > 100 | > 100 | > 100 | 460 | > 100 | 16.9 | > 100 | > 100 | > 100 | 64.2 | > 100 | > 100 | 48.1 | > 100 | EC50 [20]: 64.1 µM; CC50 at 72 h [21]: 77.1 µM; EC50 [22]: 74.2 µM; IC50 [23]: 520 µM
O=c1oc2ccc(Br)cc2c(Cl)c1-c1nc2cc(C3=NCCN3)ccc2[nH]1 | 29.9 | 130 | > 100 | 51.6 | > 100 | 2.3 | 16.2 | > 100 | > 100 | 260 | > 100 | 6.2 | > 100 | > 100 | > 100 | 49.6 | 9.7 | > 100 | 6.4 | 40.9 | EC50 [20]: > 100 µM; CC50 at 72 h [21]: 59 µM; EC50 [22]: > 100 µM; IC50 [23]: 130 µM
